Screening data deposited in PubChem BioAssay by SRMLSC.
Only a selection was taken, and hits are over-represented in it overall.
Fibroblast inh: blocks proliferation of human lung fibroblasts | AID 719 | LL 47 human lung fibroblast viability, ATP luminescence; hits give low values | viability, % at 10 µM | 85,000 compounds, 1.1% hits;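 active = viability at or below 50% in the single dose screen; inactive = viability above 50%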;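 also: compound exposure lasted 72 h before the ATP readout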
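Test system: LL 47 human lung fibroblasts / Incubation: 72 h compound exposure at 37 °C after overnight plating / Technique: luminescent ATP detection, CellTiter-Glo / Compound dosing: 0.1% DMSO in all compound wells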
HUVEC inhibit: blocks proliferation of human endothelial cells; HUVEC proliferation, CellTiter-Glo luminescence, 72 h; hits give low values; viability, % at 10 µM (by protocol); 86,000 compounds, 1.1% hits; AID 648;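 active = viability at or below 30%; inactive = viability above 30%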
bCat KO growth: beta-catenin-lacking colon tumor cell growth suppression. HCT116 beta-catenin knockout viability, CellTiter-Glo, 60 h; hits give low values. 140,000 compounds, 1.5% hits. viability, % at 10 µM;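 active = viability at or under a set limit, the compound median less 4 SD, cut at about 6% in these data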
H69AR inhibit: growth inhibitors of human H69AR lung tumor cells. H69AR lung tumor viability, ATP luminescence, 72 h; hits give low values. viability, % at 10 µM. 85,000 compounds, 6% hits. AID 598;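 active = viability at or below 40%; inactive = viability above 40%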;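 also: multidrug resistant small cell line overexpressing MRP-1 efflux transporter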
HCT116 PTEN-null: growth suppressors of cells with PTEN tumor suppressor deletion; HCT116 PTEN-null viability, CellTiter-Glo, 60 h; hits give low values; viability, % at 10 µM; 140,000 compounds, 1.2% hits; AID 827;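 active = viability at or below a set limit, 4 SD under the median of all tested compounds, cut at about 3.7% in these data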;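 also: PTEN knockout HCT116 line with beta catenin targeted HCT116 as companion control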
Large screens that a line does not name were inactive.

O=c1ccc2cc(O)c(O)cc2o1	H69AR inhibit 37
FC(F)(F)c1nnc2c(Sc3ccccc3)nc3ccc(Cl)cc3n12	bCat KO growth 3.6 (no result: Fibroblast inh, HUVEC inhibit, H69AR inhibit)
COc1ccc(-n2nnnc2-c2ccccc2)cc1	H69AR inhibit 20
N#C/C(=C(/O)COC(=O)CCc1ccc(S(=O)(=O)N2CCOCC2)cc1)c1nc2ccccc2[nH]1	bCat KO growth 5.7
COc1ccc(S(=O)(=O)N(C)CC(=O)NCc2cccnc2)cc1C	none
Nc1nonc1NC(=O)NN=C1CCCCC1	none (no result: Fibroblast inh, HUVEC inhibit, H69AR inhibit)
Cc1ccc(S(=O)(=O)N2CCCN(S(=O)(=O)c3ccc(C(F)(F)F)cc3)CC2)cc1	Fibroblast inh 49
COc1ccc(OC)c(-c2cc(C(=O)Nc3cccc(Cl)c3)no2)c1	H69AR inhibit 34
O=C(OCn1ncc(Cl)c(Cl)c1=O)c1cccc(C(F)(F)F)c1	none (no result: Fibroblast inh, HUVEC inhibit, H69AR inhibit)
COc1ccc(C(=O)CCN2CCCCCC2)cc1	bCat KO growth 1.2, HCT116 PTEN-null 1.3 (no result: Fibroblast inh, HUVEC inhibit, H69AR inhibit)
CC(C)c1ccc(N(CC(=O)Nc2ccc(S(=O)(=O)N3CCOCC3)cc2)S(C)(=O)=O)cc1	H69AR inhibit 30
CC(=O)n1cc(-c2ccncc2)c2ccccc21	HUVEC inhibit 25
Cc1cc(OCCCCCNCCO)cc(C)c1Cl	H69AR inhibit 37.3, HCT116 PTEN-null 3.6
CCN(CCC(=O)Nc1cc([N+](=O)[O-])ccc1OC)Cc1ccccc1	none (no result: Fibroblast inh, HUVEC inhibit, H69AR inhibit)
Cc1ccc(NC(=O)COc2ccc(Br)cc2C)cc1	none (no result: Fibroblast inh, HUVEC inhibit, H69AR inhibit)
Oc1ccc(Cl)cc1-c1cc(-c2ccccc2)n[nH]1	H69AR inhibit 4.3
CCOC(=O)c1ccc(NC(=O)CSc2nnc(Cn3c(=O)sc4ccccc43)n2C)cc1	H69AR inhibit 16
N#CC1=C(N)SC(N)=C(C#N)C1CCC1CCCCC1	none
CCCCCOc1ccc(C(=O)C(c2ccccc2)N2CCOCC2)cc1 (configuration not stated)	none
CCCn1nnc(NC(=O)c2cccc(OCC(C)C)c2)n1	H69AR inhibit 38
Cc1cc(=O)c2n(Cc3ccccc3Cl)nc[n+]2[nH]1	none
Cc1ccc2c(c1)NC(=O)C(CC(=O)NCCCN1CCN(c3cc(Cl)ccc3C)CC1)O2 (configuration not stated)	HUVEC inhibit 2.9, bCat KO growth 5.8
CCOC(=O)CC(=O)CSc1nc2sc(C)cc2c(=O)n1Cc1ccco1	none
COc1ccc(C(N)=O)cc1N	none (no result: Fibroblast inh, HUVEC inhibit, H69AR inhibit)
COc1cc(NC(=O)c2cc(-c3cccs3)on2)cc(OC)c1OC	H69AR inhibit 23
COc1cc2cc(CN(CCc3ccccc3C)C(=S)NCCCN(C)C)c(=O)[nH]c2cc1OC	bCat KO growth 2.2, HCT116 PTEN-null 1.8 (no result: Fibroblast inh, HUVEC inhibit, H69AR inhibit)
CC1=C(C(=O)OCc2ccccc2)C(c2cccs2)NC(=O)N1CCCC(=O)O (configuration not stated)	none (no result: Fibroblast inh, HUVEC inhibit, H69AR inhibit)
COc1cccc(Cn2c(-c3nonc3N)nc3ccccc32)c1	H69AR inhibit 24
Cn1nc(CC(=O)N2CCN(c3ccccc3)CC2)c2ccccc2c1=O	none
Cc1c(OCc2ccccc2)c(=O)ccn1Cc1ccc(Cl)cc1	H69AR inhibit 3.9
COc1ccc(C2C(=O)N(C3CCCCC3)CC(=O)N2C2CCCC2)cc1 (configuration not stated)	none
O=C(Nc1ccc2c(c1)nc1n2CCN(Cc2ccccc2)C1)NC1CCCCC1	H69AR inhibit 20
COc1ccc2sc3c(=O)[nH]c4ccccc4c3c2c1	none (no result: Fibroblast inh, HUVEC inhibit, H69AR inhibit)
O=C(Nc1ccc(-c2noc(CCc3ccccc3)n2)cc1)c1cccnc1	H69AR inhibit 5.5
CC(=O)NC1=NN(C(C)=O)C(C)(CS(=O)(=O)c2ccc3ccccc3c2)S1 (configuration not stated)	none
C/C(CCc1ccccc1)=N\NC(=O)CC(=O)NCCc1ccccc1	none (no result: Fibroblast inh, HUVEC inhibit, H69AR inhibit)
CCOc1ccc(C(=O)CCN2CCCCC2)cc1	none
CC(C)c1ccc(C(=O)NCCCN2CCN(CCCNC(=O)c3ccc(C(C)C)cc3)CC2)cc1	bCat KO growth 1.5, HCT116 PTEN-null 2.0 (no result: Fibroblast inh, HUVEC inhibit, H69AR inhibit)
CCCCCCCCCCS(=O)(=O)N/N=C/c1ccc(O)cc1	none (no result: Fibroblast inh, HUVEC inhibit, H69AR inhibit)
CCOC(=O)C1CCN(C(=O)Cn2cc(C(=O)C3CC3)c3ccccc32)CC1	H69AR inhibit 40
COc1ccc2cc(CN(Cc3ccco3)Cc3nnnn3C3CCCCC3)c(=O)[nH]c2c1	none
CCOc1ccccc1Nc1nnc(SC(C)C(=O)Nc2nc(-c3ccccc3)cs2)s1 (configuration not stated)	none (no result: Fibroblast inh, HUVEC inhibit, H69AR inhibit)
O=c1c(Cl)c(Cl)cnn1Cc1ccccc1Cl	bCat KO growth 1.7, HCT116 PTEN-null 1.9 (no result: Fibroblast inh, HUVEC inhibit, H69AR inhibit)
O=C(Nc1nc2c(cc3c4c(cccc42)CC3)s1)c1ccccc1Cl	none (no result: Fibroblast inh, HUVEC inhibit, H69AR inhibit)
CC(C)(C)C(=O)NC(=S)Nc1ccc(F)cc1	none (no result: Fibroblast inh, HUVEC inhibit, H69AR inhibit)
C=CCC1(C#N)C(SC)=NC2=C(C(=O)CC(C)(C)C2)C1c1ccc(Br)cc1 (configuration not stated)	none (no result: Fibroblast inh, HUVEC inhibit, H69AR inhibit)
CCOc1ccc(CCNC(=O)C2CCN(c3nnc(-n4cccc4)s3)CC2)cc1	none
Fc1cc(Br)ccc1Nc1nc2ccccc2n2nnnc12	H69AR inhibit 25
COc1ccc2c(=O)c3c(=O)n(Cc4ccco4)c(-c4cc(OC)c(OC)c(OC)c4)nc3oc2c1	H69AR inhibit 13.2
CCC(C)NC(=O)CSC1=Nc2ccccc2C2=NC(CC(=O)NCc3ccccc3)C(=O)N12 (configuration not stated)	none
O=C(Nc1ccc([N+](=O)[O-])cc1)Nc1ccc(OC(F)F)c(Cl)c1	bCat KO growth 1.0, HCT116 PTEN-null 1.1 (no result: Fibroblast inh, HUVEC inhibit, H69AR inhibit)
COc1ccc(C)cc1NC(=S)N1CCN(S(C)(=O)=O)CC1	none (no result: Fibroblast inh, HUVEC inhibit, H69AR inhibit)
Cc1cc(C)n(CC(O)Cn2c3ccc(Cl)cc3c3cc(Cl)ccc32)c(=O)n1 (configuration not stated)	none
CCn1c(COc2ccc(Cl)cc2)nnc1SCc1nc2ccccc2[nH]1	H69AR inhibit 4.4
O=C(OC[C@@H]1CCCN2CCCC[C@H]12)c1cc2ccccc2oc1=O	none (no result: Fibroblast inh, HUVEC inhibit, H69AR inhibit)
COc1cccc(C(=O)N(Cc2ccc(N(C)C)cc2)C2CCS(=O)(=O)C2)c1 (configuration not stated)	none
NC(=O)Nc1ccc(C(=O)OCC(=O)Nc2ccc([N+](=O)[O-])cc2C(F)(F)F)cc1	none (no result: Fibroblast inh, HUVEC inhibit, H69AR inhibit)
CC(C)CSc1nc2c(c(=O)[nH]c(=O)n2C)n1CC(O)COc1cccc2ccccc12 (configuration not stated)	H69AR inhibit 32.2
CCN1C(=O)/C(=C2/Sc3ccc(OC)cc3N2C)SC1=Nc1cccc(O)c1	H69AR inhibit 23.8
Cc1ccc(O)c(/C=N/NC(=O)c2[nH]ncc2Br)c1	none (no result: Fibroblast inh, HUVEC inhibit, H69AR inhibit)
Cn1c(C(C#N)C(=O)c2ccco2)nc2ccccc21 (configuration not stated)	H69AR inhibit 33
CCn1c(SCC(=O)Nc2nccs2)nnc1-c1cc2cccc(OC)c2o1	none
COc1ccc(-c2nc(C#N)c(NCc3ccccc3Cl)o2)cc1OC	H69AR inhibit 5.7
COC(=O)COc1ccc(S(=O)(=O)NCc2ccncc2)cc1	bCat KO growth 1.1
CCOC(CNC(=O)c1cccn2c(=O)c3cc(Cl)ccc3nc12)OCC	H69AR inhibit 38
Cc1c(O)ccc2c3c(c(=O)oc12)CCCC3	none
